This is an account of results in ChEMBL document CHEMBL1127367, “Antiproliferative properties of polyamine analogues: a structure-activity study” (J Med Chem, 1994).

Test [1] has as its target Spermidine/spermine N(1)-acetyltransferase (SAT) (Mus musculus) (UniProt Q6P8J2+P48026). Put plainly: […] spermidine/spermine N1-Acetyltransferase (SSAT) activity. Further details: concentration or dose not given beside the values. The test is classed as functional.
Test [2] has as its system L1210. Put plainly: Compound was evaluated for its impact on putrescine (Put) levels after 48 hr at concentration 10 uM. The test is classed as functional, Mus musculus. In outline:
(§1)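 L1210 suspension cultures were grown in RPMI-1640 with 10% NuSerum, 2% HEPES-MOPS and 1 mM aminoguanidine (37 °C, 5% CO2). Log-phase cells were treated for 48 h, then washed twice in cold RPMI-1640 and pelleted. Pellets were extracted with 0.6 N perchloric acid, and supernatants were held at −20 °C until HPLC. Polyamine levels are given as % of untreated controls.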

Test [3] relates to L1210. Put plainly: Compound level in L1210 cells after 48 hours of incubation at initial concentration of 10 uM is expressed as nmol/10e6 cells. The test is classed as functional, Mus musculus. In outline: (§2)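 Murine L1210 leukemia cells were kept in logarithmic growth as a suspension in RPMI-1640 with 10% NuSerum, 2% HEPES-MOPS buffer and 1 mM aminoguanidine, at 37 °C under 5% CO2. Log-phase cells were exposed to the analogue for 48 h. Intracellular analogue content is reported per 10^6 cells.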

For test [4], the system named is L1210. Put plainly: In vitro inhibition of L1210 growth after 96 hours. The note with it: Mus musculus, L1210, 96 h. The test is classed as functional, cell-based. In outline: (§3)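 Log-phase L1210 cultures (0.5–1.0 × 10^5 cells/mL) treated with analogue diluted in sterile water and filter-sterilized. After 48 h, cells were reseeded and grown a further 48 h for the 96 h point. Cells counted by Coulter counter. % growth = (treated − inoculum)/(untreated − inoculum) × 100.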

Test [5] addresses T1, Ornithine decarboxylase (Mus musculus) (UniProt P00860).
T1 sequence (whole entry): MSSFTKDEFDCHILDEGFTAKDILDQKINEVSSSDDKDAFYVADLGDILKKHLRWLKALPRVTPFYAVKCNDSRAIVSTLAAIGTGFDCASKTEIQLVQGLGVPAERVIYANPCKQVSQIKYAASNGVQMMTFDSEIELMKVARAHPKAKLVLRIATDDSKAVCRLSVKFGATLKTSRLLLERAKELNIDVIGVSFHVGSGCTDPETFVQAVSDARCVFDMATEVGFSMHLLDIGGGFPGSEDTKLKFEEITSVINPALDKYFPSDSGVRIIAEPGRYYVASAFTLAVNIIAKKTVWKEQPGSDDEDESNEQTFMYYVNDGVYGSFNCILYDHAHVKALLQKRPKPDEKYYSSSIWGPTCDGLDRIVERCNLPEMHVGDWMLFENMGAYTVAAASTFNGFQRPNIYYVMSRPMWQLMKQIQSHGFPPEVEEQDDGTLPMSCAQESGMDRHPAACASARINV
The test can be described thus: Inhibition of ornithine decarboxylase (ODC) activity. Further details: concentration or dose not given beside the values. The class given is functional.

Test [6] concerns L1210. Put plainly: Compound was evaluated for its impact on spermidine levels after 48 hr at concentration 10 uM. The test is classed as functional, Mus musculus. In outline: as §1
Test [7] deals with L1210. Put plainly: Compound was evaluated for its impact on spermine levels after 48 hr at concentration 10 uM. The test is classed as functional, Mus musculus. In outline:
(§4)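 Murine L1210 leukemia cells in log-phase suspension (RPMI-1640, 10% NuSerum, 2% HEPES-MOPS, 1 mM aminoguanidine, 37 °C, 5% CO2) exposed to analogue for 48 h. Cells washed twice in cold RPMI-1640, extracted with 0.6 N perchloric acid, and polyamines quantified by HPLC. Spermine is reported as % of untreated control.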

Test [8] deals with L1210. The test can be described thus: Inhibition of radiolabeled spermidine uptake into L1210 cells in vitro. The class given is functional, cell-based, Mus musculus.
For test [9], the system named is L1210. The test can be described thus: In vitro inhibition of L1210 growth after 48 hours. The test is classed as functional, cell-based. The note with it: Mus musculus, L1210, 48 h. In outline: as §3
In test [10] the target is T2, S-adenosylmethionine decarboxylase proenzyme 1 (Mus musculus) (UniProt P0DMN7).
T2 sequence (whole entry): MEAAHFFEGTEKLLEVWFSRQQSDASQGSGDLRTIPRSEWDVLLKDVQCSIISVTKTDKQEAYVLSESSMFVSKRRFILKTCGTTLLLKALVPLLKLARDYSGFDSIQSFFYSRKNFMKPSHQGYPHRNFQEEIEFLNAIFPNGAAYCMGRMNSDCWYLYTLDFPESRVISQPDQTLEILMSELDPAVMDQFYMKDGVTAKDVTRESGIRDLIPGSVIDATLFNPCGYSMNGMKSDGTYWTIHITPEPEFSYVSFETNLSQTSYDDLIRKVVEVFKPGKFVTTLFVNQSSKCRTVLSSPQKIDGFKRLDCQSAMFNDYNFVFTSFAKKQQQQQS
Put plainly: Inhibition of S-Adenosyl-methionine decarboxylase (AdoMetDC) activity. The class given is functional. Further details: concentration or dose not given beside the values.

Test [11] has as its system L1210. The test can be described thus: Compound was evaluated for its impact on putrescine (Put) levels after 48 hr at concentration 100 uM. The class given is functional, Mus musculus.
The test system of test [12] is L1210. Put plainly: Compound was evaluated for its impact on spermidine levels after 48 hr at concentration 20 uM. The test is classed as functional, Mus musculus. In outline:
as §1

The subject of test [13] is L1210. Put plainly: Compound was evaluated for its impact on spermidine levels after 48 hr at concentration 100 uM. The test is classed as functional, Mus musculus.
Test [14] relates to L1210. Put plainly: Compound was evaluated for its impact on spermine […] levels after 48 hr at concentration 100 uM. The class given is functional, Mus musculus. In outline: as §1
The subject of test [15] is L1210. The test can be described thus: Compound was evaluated for its impact on putrescine (Put) levels after 48 hr at concentration 20 uM. The class given is functional, Mus musculus. In outline:
as §1

The subject of test [16] is L1210. Put plainly: Compound was evaluated for its impact on spermine […] levels after 48 hr at concentration 20 uM. The class given is functional, Mus musculus. In outline: as §1
For test [17], the system named is L1210. Put plainly: Compound was evaluated for its impact on spermine levels after 48 hr at concentration 70 uM. The test is classed as functional, Mus musculus. In outline: as §4
The test system of test [18] is L1210. Put plainly: Compound was evaluated for its impact on spermine levels after 48 hr at concentration 14 uM. The class given is functional, Mus musculus. In outline: as §4
For test [19], the system named is L1210. The test can be described thus: Compound was evaluated for its impact on putrescine (Put) levels after 48 hr at concentration 14 uM. The class given is functional, Mus musculus. In outline:
as §1

Test [20] relates to L1210. The test can be described thus: Compound was evaluated for its impact on spermidine levels after 48 hr at concentration 14 uM. The test is classed as functional, Mus musculus. In outline: as §1
Test [21] concerns L1210. Put plainly: Compound was evaluated for its impact on putrescine (Put) levels after 48 hr at concentration 70 uM. The class given is functional, Mus musculus. In outline: as §1
Test [22] concerns L1210. The test can be described thus: Compound level in L1210 cells after 48 hours of incubation at initial concentration of 14 uM is expressed as nmol/10e6 cells. The class given is functional, Mus musculus. In outline: as §2
Test [23] relates to L1210. Put plainly: Compound level in L1210 cells after 48 hours of incubation at initial concentration of 70 uM is expressed as nmol/10e6 cells. The test is classed as functional, Mus musculus. In outline:
as §2

Test [24] relates to L1210. The test can be described thus: Compound was evaluated for its impact on spermidine levels after 48 hr at concentration 70 uM. The class given is functional, Mus musculus. In outline:
as §1

Sequence of Spermidine/spermine N(1)-acetyltransferase (SAT) (Mus musculus) (P48026 whole entry, looked up): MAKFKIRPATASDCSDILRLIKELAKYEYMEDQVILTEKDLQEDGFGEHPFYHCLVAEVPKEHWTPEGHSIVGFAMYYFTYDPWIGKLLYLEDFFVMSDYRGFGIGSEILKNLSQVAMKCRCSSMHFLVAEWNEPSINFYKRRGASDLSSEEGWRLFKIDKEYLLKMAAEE
Sequence of Spermidine/spermine N(1)-acetyltransferase (SAT) (Mus musculus) (Q6P8J2 whole entry, looked up): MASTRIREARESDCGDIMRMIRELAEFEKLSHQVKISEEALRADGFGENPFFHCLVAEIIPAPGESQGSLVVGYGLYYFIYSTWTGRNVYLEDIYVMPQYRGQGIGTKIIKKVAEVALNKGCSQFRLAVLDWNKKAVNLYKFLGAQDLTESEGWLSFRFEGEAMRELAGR

A word on the IC50: it is the concentration needed to halve the response being measured. As usually defined, the Ki is the equilibrium dissociation constant of an inhibitor or competing ligand from its target. With `CCNCCCCNCCCCNCCCCNCC` [DIETHYLHOMOSPERMINE], the Activity in [1] came to 140%; in test [3], 2.94; in test [5] it was 7%; in [10] it was 41%. In addition, the Polyamine in test [2] is 0%; in test [6], 0%; in [7], 61%. Further, the IC50 was found to be 70 nM in test [4] and 200 nM in test [9]. Moreover, in test [8], the Ki is 1400 nM.
For the compound `CC(C)NCCCCNCCCCNCCCCNC(C)C`, the Activity in test [1] is 130%; in test [5], 90%; in test [10], 78%. Also, the Polyamine in [11] turned out to be 0%; in test [12] it was 17%; in [13], 7%; in test [14], 67%; in test [15], 0%; in test [16], 83%. Moreover, the IC50 in [4] is 60 nM; in test [9], 20000 nM. The Ki in test [8] is 8100 nM.
On to `CCNCCCCNCCCCNCCCCN`, for which the Activity was 110% in [1]; 3% in [5]; 2.99 in test [22]; 3.22 in test [23]; 41% in test [10]. Further, the Polyamine in test [17] worked out at 26%; in test [18], 26%; in [19], 0%; in test [20] it was 0%; in test [21], 0%; in [24] it was 0%. Besides, the values for the IC50 in test [4] and in [9] were 170 nM and 14000 nM, respectively. In test [8], this compound gave an inhibitory constant (Ki) of 1100 nM.
